Results from ChEMBL document CHEMBL1130092, “Discovery of potent nonpeptide vitronectin receptor (alpha v beta 3) antagonists” (J Med Chem, 1997).
Bridge positions count the residues as written; N and C are the ends. Peptide text beside a SMILES is read from it.

How the values were obtained:
[1] = molecular target: Integrin alpha-IIb/beta-3 (Homo sapiens, UniProt P05106+P08514); test: Affinity for platelet fibrinogen receptor, integrin alpha IIb/beta3
Integrin alpha-V/beta-3 = Integrin alpha-V/beta-3 (Homo sapiens, UniProt P05106+P06756); test: Affinity for vitronectin receptor, integrin alphaV-beta3; type: protein-complex assay
Summary of the method: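 Competitive radioligand binding to human αVβ3, displacing [3H]SK&F 107260; Ki values are means of two to three separate experiments.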

Integrin alpha-IIb/beta-3, sequence (P05106 27-788 limits assumed): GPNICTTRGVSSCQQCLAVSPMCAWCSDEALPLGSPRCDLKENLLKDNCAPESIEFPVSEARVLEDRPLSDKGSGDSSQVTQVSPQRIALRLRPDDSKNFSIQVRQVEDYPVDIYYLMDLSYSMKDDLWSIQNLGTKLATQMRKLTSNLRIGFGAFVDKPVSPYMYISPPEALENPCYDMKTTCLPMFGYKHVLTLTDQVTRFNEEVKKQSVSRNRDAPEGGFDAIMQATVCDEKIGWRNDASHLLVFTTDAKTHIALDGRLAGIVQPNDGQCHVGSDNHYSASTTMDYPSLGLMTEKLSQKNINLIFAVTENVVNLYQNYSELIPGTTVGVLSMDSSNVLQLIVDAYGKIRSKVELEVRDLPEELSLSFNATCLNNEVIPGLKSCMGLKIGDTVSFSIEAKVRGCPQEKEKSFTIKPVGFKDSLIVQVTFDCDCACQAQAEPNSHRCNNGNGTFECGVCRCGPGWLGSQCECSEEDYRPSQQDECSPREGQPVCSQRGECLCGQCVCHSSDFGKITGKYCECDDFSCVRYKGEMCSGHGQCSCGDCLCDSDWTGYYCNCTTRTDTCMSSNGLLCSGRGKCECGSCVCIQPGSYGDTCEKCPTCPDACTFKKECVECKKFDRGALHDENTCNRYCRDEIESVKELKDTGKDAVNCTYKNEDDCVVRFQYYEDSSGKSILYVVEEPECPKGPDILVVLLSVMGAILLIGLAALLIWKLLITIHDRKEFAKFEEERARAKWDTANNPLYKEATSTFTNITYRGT
Integrin alpha-IIb/beta-3, sequence (P08514 32-887 limits assumed): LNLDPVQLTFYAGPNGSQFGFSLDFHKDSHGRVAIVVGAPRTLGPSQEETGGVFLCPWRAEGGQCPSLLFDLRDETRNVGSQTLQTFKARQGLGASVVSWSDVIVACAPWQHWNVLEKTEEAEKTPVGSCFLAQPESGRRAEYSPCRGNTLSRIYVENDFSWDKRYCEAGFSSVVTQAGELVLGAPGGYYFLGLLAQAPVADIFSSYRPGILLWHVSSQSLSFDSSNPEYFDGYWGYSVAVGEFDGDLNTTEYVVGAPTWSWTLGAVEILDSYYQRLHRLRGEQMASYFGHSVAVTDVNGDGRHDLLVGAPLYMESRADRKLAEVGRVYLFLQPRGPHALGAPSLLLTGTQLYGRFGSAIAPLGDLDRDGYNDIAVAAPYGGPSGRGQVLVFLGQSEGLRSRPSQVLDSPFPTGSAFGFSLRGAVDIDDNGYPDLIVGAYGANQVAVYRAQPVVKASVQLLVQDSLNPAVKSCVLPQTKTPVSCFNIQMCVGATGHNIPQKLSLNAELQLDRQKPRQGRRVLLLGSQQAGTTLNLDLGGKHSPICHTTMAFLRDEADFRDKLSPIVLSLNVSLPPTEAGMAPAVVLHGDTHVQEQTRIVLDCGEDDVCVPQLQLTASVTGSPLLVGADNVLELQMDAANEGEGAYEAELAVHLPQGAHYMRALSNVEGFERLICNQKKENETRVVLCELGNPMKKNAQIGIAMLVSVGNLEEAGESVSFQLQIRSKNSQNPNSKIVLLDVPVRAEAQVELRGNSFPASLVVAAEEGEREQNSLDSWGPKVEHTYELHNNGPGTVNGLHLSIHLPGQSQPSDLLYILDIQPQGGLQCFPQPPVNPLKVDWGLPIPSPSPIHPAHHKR
Integrin alpha-IIb/beta-3, sequence (P08514 891-1039 limits assumed): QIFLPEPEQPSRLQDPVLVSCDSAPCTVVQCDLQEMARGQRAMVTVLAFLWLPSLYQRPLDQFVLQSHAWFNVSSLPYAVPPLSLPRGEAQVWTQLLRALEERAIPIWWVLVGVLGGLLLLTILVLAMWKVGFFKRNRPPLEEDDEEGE
Integrin alpha-V/beta-3, sequence (P05106 27-788 limits assumed): as the sequence (P05106 27-788 limits assumed) above
Integrin alpha-V/beta-3, sequence (P06756 31-889 limits assumed): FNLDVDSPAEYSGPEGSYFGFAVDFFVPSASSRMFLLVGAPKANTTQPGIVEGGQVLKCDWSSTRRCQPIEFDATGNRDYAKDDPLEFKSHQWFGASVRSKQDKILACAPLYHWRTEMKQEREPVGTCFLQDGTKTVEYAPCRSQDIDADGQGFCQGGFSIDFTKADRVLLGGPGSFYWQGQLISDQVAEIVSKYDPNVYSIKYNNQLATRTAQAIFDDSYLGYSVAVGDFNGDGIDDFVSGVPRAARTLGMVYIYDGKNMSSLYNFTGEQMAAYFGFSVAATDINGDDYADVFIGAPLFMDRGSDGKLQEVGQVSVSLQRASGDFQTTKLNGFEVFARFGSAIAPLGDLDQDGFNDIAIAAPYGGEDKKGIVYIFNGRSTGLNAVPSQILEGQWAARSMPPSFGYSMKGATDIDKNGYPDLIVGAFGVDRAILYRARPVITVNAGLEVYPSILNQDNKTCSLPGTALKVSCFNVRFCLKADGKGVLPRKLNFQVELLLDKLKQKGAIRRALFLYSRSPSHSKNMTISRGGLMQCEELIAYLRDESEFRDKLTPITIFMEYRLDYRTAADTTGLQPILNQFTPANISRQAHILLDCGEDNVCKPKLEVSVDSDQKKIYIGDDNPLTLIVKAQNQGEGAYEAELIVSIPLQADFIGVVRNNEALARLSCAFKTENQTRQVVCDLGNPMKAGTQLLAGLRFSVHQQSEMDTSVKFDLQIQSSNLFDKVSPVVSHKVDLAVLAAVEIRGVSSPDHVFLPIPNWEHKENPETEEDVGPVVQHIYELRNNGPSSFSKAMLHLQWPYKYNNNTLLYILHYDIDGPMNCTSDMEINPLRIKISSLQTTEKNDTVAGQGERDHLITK
Integrin alpha-V/beta-3, sequence (P06756 891-1048 limits assumed): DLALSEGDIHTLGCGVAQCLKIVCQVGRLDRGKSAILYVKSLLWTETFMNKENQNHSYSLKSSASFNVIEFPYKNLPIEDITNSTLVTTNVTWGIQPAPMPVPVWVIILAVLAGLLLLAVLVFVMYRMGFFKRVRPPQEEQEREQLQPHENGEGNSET

Row | SMILES | Ki [1] | Ki (Integrin alpha-V/beta-3)
1 | CN1Cc2cc(C(=O)N3CCN(c4ccccc4)CC3)ccc2NC(CC(=O)O)C1=O (stereo not given) | > 100000 nM | 
2 | CN1Cc2cc(C(=O)Nc3nc4ccccc4[nH]3)ccc2NC(CC(=O)O)C1=O (stereo not given) | > 50000 nM | 1150 nM
3 | CN1C(=O)c2ccccc2SSc2ccccc2NC(=O)[C@H](CC(=O)O)NC(=O)CNC(=O)[C@@H]1CCCN=C(N)N [SKF-107260] |  | 3.5 nM
4 | CN1Cc2cc(C(=O)NCCc3nc4ccccc4[nH]3)ccc2NC(CC(=O)O)C1=O (stereo not given) | > 50000 nM | 1100 nM
5 | CN(C(=O)c1ccccc1)[C@@H](CCCNC(=N)N)C(=O)NCC1=CC(CC(=O)O)C(=O)N(c2ccccc2)CC1 (stereo not given in full) |  | 50 nM
6 | N/C1=N/CCC[C@H](N)C(=O)NCC(=O)N[C@@H](CC(=O)O)C(=O)N[C@@H](CO)C(=O)N[C@@H](Cc2ccccc2)C(=O)NCC(=O)N1 (H-RGDSFG; lactam 1-C) | 75000 nM | 10 nM
7 | CN1Cc2cc(C(=O)NCc3nc4ccccc4[nH]3)ccc2N[C@@H](CC(=O)O)C1=O | 52000 nM | 15 nM
8 | N=C(N)c1ccc(NC(=O)c2ccc3c(c2)CN(CCc2ccccc2)C(=O)C(CC(=O)O)N3)cc1 (stereo not given) |  | 56000 nM
9 | CC(=O)C[C@@H]1NC(=O)[C@@H](Cc2ccccc2)NC(=O)[C@H](C(C)C)NC(=O)[C@H](CCCN=C(N)N)NC(=O)CNC1=O | 42000 nM | 10 nM
10 | CN1Cc2cc(C(=O)NCc3nc4ccccc4[nH]3)ccc2NC(CC(=O)O)C1=O (stereo not given) | 30000 nM | 24 nM
11 | N=C(N)c1cccc(NC(=O)c2ccc3c(c2)CN(CCc2ccccc2)C(=O)C(CC(=O)O)N3)c1 (stereo not given) | 4500 nM | 510 nM
12 | CN1Cc2cc(C(=O)N3CCN(c4ccncc4)CC3)ccc2NC(CC(=O)O)C1=O (stereo not given) | 8 nM | 1000 nM
